Screening results: PubChem BioAssay, several laboratories
PREPL inh: PREPL enzyme inhibitors, primary screen, biochemical, fluorescence polarization | recombinant PREPL, fluorescence polarization activity-based probe | Prolyl endopeptidase-like (Homo sapiens), Q4J6C6 | hit rate 0.68% among 320,000 | inhibition, % at 5.96 µM; in the data active = inhibition above about 43%;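 also: 0% = enzyme with DMSO and 100% = wells lacking enzyme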
Target sequence (Q4J6C6 whole entry, looked up): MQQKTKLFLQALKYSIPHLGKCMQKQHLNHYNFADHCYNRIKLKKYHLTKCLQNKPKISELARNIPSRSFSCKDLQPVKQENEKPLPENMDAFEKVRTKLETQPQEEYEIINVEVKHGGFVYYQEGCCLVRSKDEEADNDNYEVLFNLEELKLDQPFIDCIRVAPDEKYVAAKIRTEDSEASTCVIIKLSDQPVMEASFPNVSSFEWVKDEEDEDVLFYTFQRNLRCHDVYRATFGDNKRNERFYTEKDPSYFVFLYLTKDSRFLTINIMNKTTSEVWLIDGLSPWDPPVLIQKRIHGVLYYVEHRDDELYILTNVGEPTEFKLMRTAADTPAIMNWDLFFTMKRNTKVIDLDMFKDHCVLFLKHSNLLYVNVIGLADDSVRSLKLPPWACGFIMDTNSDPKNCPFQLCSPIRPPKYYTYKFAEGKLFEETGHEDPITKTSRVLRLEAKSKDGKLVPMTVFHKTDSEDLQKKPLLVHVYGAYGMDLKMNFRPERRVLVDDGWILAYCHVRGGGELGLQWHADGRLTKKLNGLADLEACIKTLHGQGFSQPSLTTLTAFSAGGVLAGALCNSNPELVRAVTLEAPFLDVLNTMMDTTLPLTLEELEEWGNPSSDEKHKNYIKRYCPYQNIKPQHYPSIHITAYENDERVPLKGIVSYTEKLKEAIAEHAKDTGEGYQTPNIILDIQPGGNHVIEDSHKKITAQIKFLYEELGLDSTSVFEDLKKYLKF
HNF4A DNA FP: change in binding of human HNF4A to DNA, primary screen, biochemical, fluorescence polarization, FITC-DNA. activity change, % at 10 µM. hit rate 0.3% among 360,000. 1 h. Hepatocyte nuclear factor 4-alpha (Homo sapiens), P41235; in the data active = activity change above about 30%, passing the limit was not always enough
TbMetRS inhib: T. brucei MetRS inhibitors, primary screen, biochemical, luminescence; methionyl-tRNA synthetase (Trypanosoma brucei brucei); purified T. brucei MetRS, ATP depletion, Kinase-Glo luminescence; inhibition, % at 11.9 µM; hit rate 0.4% among 360,000;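 active = inhibition above a per-plate cutoff of the control wells' mean inhibition plus 3 SD, cut at about 5.5% in these data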;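 also: 0% = DMSO wells median and 100% = median of wells with control inhibitor compound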
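Dosing: 11.9 µM single point; system: parasite MetRS enzyme; technique: luminescence of leftover ATP; times: 15 min enzyme-compound preincubation, 2 h reaction, 10 min detection, 25 °C; replicates: each compound tested once; read-out basis: percent inhibition relative to median high and low control wells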
Neddyl block: inhibitors of cullin neddylation, primary screen, biochemical, TR-FRET, uHTS, NAE and Ubc12; NEDD8-conjugating enzyme Ubc12 (Homo sapiens) + NEDD8-activating enzyme E1 regulatory …; inhibition, % at 25 µM; hit rate 0.58% among 360,000; AID 651699, 2012; in the data active = inhibition above about 36%
CSN deneddyl inh: inhibitors of CSN-mediated cullin deneddylation, primary screen, biochemical, fluorescence polarization, uHTS; COP9 signalosome complex subunit 5 (Homo sapiens), Q92905; Purified CSN, SCF-Nedd8-OG deneddylation; inhibition, % at 12.5 µM; hit rate 0.38% among 360,000; AID 651999, 2013;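 active = pattern-corrected inhibition above about 35%, with an unprinted fluorescence ratio check between 0.5 and 1.5, limit read from the data, passing the limit was not always enough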;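 also: 0% = enzyme with substrate and 100% = substrate without enzyme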
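Assay system: Purified human Csn5 enzyme expressed in HEK293T cells | Amount: Enzyme 0.24 nM | Measured by: Fluorescence polarization readout | Medium: Tris/NaCl/DTT buffer, pH 7.5 | Compound dosing: One concentration, 12.5 µM, 0.25% DMSO | Times: 90 min incubation of compound, enzyme and substrate at room temperature | Control set: no-enzyme wells high, enzyme-with-substrate wells low | Read-out: % inhibition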
Rpn11 block: Rpn11 (PSMD14) deubiquitinase inhibitors, primary screen, biochemical, fluorescence polarization, uHTS | hit rate 0.59% among 360,000 | human 26S proteasome, Ub4-pepOG fluorescence polarization; 20S core pre-blocked with epoxomicin | inhibition, % at 20 µM | 26S proteasome non-ATPase regulatory subunit 14 (Homo sapiens), O00487;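 active = inhibition at 20 µM, scaled to each plate's controls, above about 33%, limit read from the data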
Rpn11 confirm: Rpn11 (PSMD14) deubiquitinase inhibitors, confirmation, biochemical, fluorescence polarization, single concentration. shares compounds with Rpn11 block. purified human 26S proteasome, Ub4-pepOG fluorescence polarization; proteasome pretreated with epoxomicin. inhibition, % at 20 µM. hit rate 29% among 1,900
MMP-2 counter: MMP-2 enzyme inhibition, confirmation, counter-screen for RPN11 inhibitor project, biochemical, fluorescence, single concentration | shares compounds with Rpn11 block | inhibition, % at 20 µM | recombinant MMP-2, FRET peptide cleavage fluorescence | hit rate 4% among 1,900;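 also: human MMP-2 activated beforehand with APMA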
Thrombin inh: bovine thrombin protease inhibition, confirmation, counter-screen for Rpn11 inhibitor project, biochemical, fluorescence polarization, single concentration. shares compounds with Rpn11 block. bovine thrombin cleavage of Ub4-pepOG. inhibition, % at 20 µM. hit rate 13% among 1,900;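 active = mean inhibition at least 40% at 20 µM, or signal 3 deviations below plate average, so some actives read negative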;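 also: plate controls were thrombin with DMSO for no effect and buffer wells lacking thrombin for full effect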
* hit, by the source's call; i = inactive; / = not tested or not shown. Most compounds without a hit are left out; they make up all but 2.4% or so of the library. Rule as the data show it, unless noted: active = inhibition above about 40%; inactive = the rest.

SMILES	PREPL inh	HNF4A DNA FP	TbMetRS inhib	Neddyl block	CSN deneddyl inh	Rpn11 block	Rpn11 confirm	MMP-2 counter	Thrombin inh
Cc1ccsc1C1C(C(=O)O)c2ccccc2C(=O)N1C (stereo unspecified)	2.4	7.0	-0.2	-3.9	-1.5	145.9*	-10.0	-43.3	-14.2
CCOc1ccc2[nH]c(C)c(CN3CCCCCC3)c(=O)c2c1	23.0	0.6	-0.8	23.1	1.1	1.7	/	/	/
NC(=O)CC(NC(=O)Cc1ccc(Br)cc1)c1ccc(N2CCc3ccccc3C2)c([N+](=O)[O-])c1 (stereo unspecified)	-33.9	1.3	-0.3	4.2	-4.6	17.7	/	/	/
CN(C)/C=N/c1nc2nccc(-c3ccccc3)n2n1	-1.0	-0.2	0.1	/	-2.3	-7.4	/	/	/
Cc1ccc(-c2cnc(C(O)c3ccc(Cl)c(F)c3)[nH]2)cc1 (stereo unspecified)	/	-1.5	1.0	-8.3	0.8	2.8	/	/	/
CC(=O)NCCC(=O)Nc1ccc(F)cc1C	-3.9	21.5	-0.2	1.9	-2.1	114.1*	-11.0	-45.7	0.1
Cc1ccc(CNc2ccc3c(c2)OCO3)cc1	40.9	-60.4	-0.6	23.6	-37.3	-92.7	/	/	/
COc1ccccc1-n1cc(C(=O)c2cc(Cl)ccc2O)cc(C#N)c1=O	20.9	6.7	0.0	-10.2	4.4	47.0*	17.1	-23.5	8.2
COc1ccccc1C1c2ccc3ccccc3c2Oc2ncn(CCN(C)C)c(=N)c21 (stereo unspecified)	-15.7	3.5	0.9	-7.6	-1.9	-44.5	/	/	/
Cc1cccc(C(=O)Nc2ccc(N3CCN(c4ccc(C(F)(F)F)cn4)CC3)nc2)c1	1.0	21.6	0.3	-68.6	1.5	46.4*	-8.9	-39.0	3.8
COCCn1cc(C(=O)c2cc(Br)ccc2O)cc(C#N)c1=O	4.1	9.0	0.1	-9.2	-8.1	94.0*	7.8	21.3	3.9
COc1ccc(-n2c(SCC(=O)Nc3ccc(C)cc3)nc(O)c(Cc3ccccc3)c2=O)cc1	4.5	-0.3	0.2	-1.6	8.6	-2.6	/	/	/
CCOC(=O)C1=C(C)N(C)C(=O)NC1c1cccc2ccccc12 (stereo unspecified)	-20.1	-4.7	-0.3	-3.0	5.0	1.0	/	/	/
C[C@H]1COC(=O)[C@@H](Cc2ccc(F)cc2)C/C=C\C[C@H](CC(=O)N(CCO)Cc2ccccc2)C(=O)N1	24.5	-2.0	0.3	-17.9	-1.6	2.3	/	/	/
Cc1nc(SCc2nc3ccc(Br)cc3[nH]2)c2oc3ccccc3c2n1	-18.8	-0.2	-0.1	-38.9	11.9	51.7*	44.4*	-19.1	16.1
Nc1c(N(CCC2=CCCCC2)C(=O)Cc2ccccc2F)c(=O)[nH]c(=O)n1Cc1ccccc1	7.4	3.8	-0.2	9.7	0.0	4.6	/	/	/
Cc1cc(C)nc(NC(C)(C)C(=O)O)n1	7.5	46.7*	-0.2	7.5	-1.4	71.3*	-8.9	2.6	-4.9
Nc1c(OS(=O)(=O)c2ccccc2)cccc1OS(=O)(=O)c1ccccc1	/	-3.2	-0.6	1.6	-2.0	-11.3	/	/	/
COC(=O)CCC(=O)N1CCCC(N2CCN(c3ccc(OC)cc3)CC2)C1 (stereo unspecified)	16.4	7.8	-0.8	3.7	-1.3	54.7*	-0.4	-55.0	-0.5
CN(C(=O)COc1ccc2c(-c3ccccc3)cc(=O)oc2c1)C1CCS(=O)(=O)C1 (stereo unspecified)	5.7	17.0	0.2	-25.9	0.1	58.3*	5.5	-0.8	7.3
CCOc1ccc(/C=C/C(=O)Nc2ccc(C(N)=O)cc2)cc1OC	2.6	3.3	-0.3	/	-0.8	1.4	/	/	/
COc1ccc(-c2cn3nc(SCC(=O)NCC4CCCO4)ccc3n2)cc1 (stereo unspecified)	24.5	-1.2	0.3	/	-4.4	-4.3	/	/	/
COc1ccc(/C=C/C(=O)OCC(=O)NC2CCCCCCC2)cc1	29.1	-3.3	-0.1	1.8	-1.8	0.4	/	/	/
Cc1cc2nc(CS)[nH]c2cc1C	10.3	34.8	-0.3	26.4	5.9	49.9*	52.5*	13.9	0.9
COc1ccc(-c2ccncc2)cc1OC	-3.5	-2.2	-0.2	4.5	4.2	-1.2	/	/	/
SMILES	PREPL inh	HNF4A DNA FP	TbMetRS inhib	Neddyl block	CSN deneddyl inh	Rpn11 block	Rpn11 confirm	MMP-2 counter	Thrombin inh
CC(=O)Nc1sc(C)c(C)c1C(=O)OCCOc1ccccc1	22.9	-45.5	-0.4	6.1	-0.8	34.3*	-5.4	-30.6	-16.6
C=CCC(NC(=O)N(C)C)(C(C)=O)C(=O)OC (stereo unspecified)	/	1.2	-0.1	-8.6	-7.2	/	/	/	/
CCOc1ccc(N2C(=O)S/C(=C\c3ccc(O)c(OCC)c3)C2=O)cc1	-5.2	14.6	-0.4	-12.0	2.5	46.7*	8.8	26.2	-1.5
COc1cccc(/C=N/NC(=O)c2c(C)nc3ccc(Cl)cn23)c1O	5.2	4.7	-0.6	12.2	9.0	51.5*	37.4	-65.8	-4.9
COCCCn1c(SCc2nc3ccccc3c(=O)[nH]2)nc2ccccc2c1=O	-4.7	1.1	-0.2	-20.2	1.3	104.9*	-13.4	-22.8	7.8
COc1ccc(-c2nn(CCC(=O)O)cc2/C=C2\SC(N)=NC2=O)cc1	6.9	8.3	-1.3	-13.1	-4.5	46.8*	38.1	-4.7	30.9
O=C(N/N=C/c1cccc([N+](=O)[O-])c1)c1ccc(Br)cc1	11.8	6.7	-0.1	-20.6	11.8	41.8*	17.0	41.0*	1.2
Cc1ccc(NS(=O)(=O)c2cc([N+](=O)[O-])ccc2N/N=C/c2sc(N3CCOCC3)nc2-c2ccccc2)c(C)c1	1.7	20.6	-0.4	-13.7	14.2	43.6*	39.3	-5.2	8.7
CCOC(=O)[C@]12CCCC=C1N(Cc1ccccc1)C(=O)[C@H](CC(=O)N1CCC(c3ccccc3)CC1)C2	/	0.9	-0.1	0.3	4.2	/	/	/	/
